# From ChEMBL document CHEMBL2380256, “Discovery of novel Jak2-Stat pathway inhibitors with extended residence time on target” (Bioorg Med Chem Lett, 2013)
# Active and inactive are the calls of the source. No cut-off for these calls is given here.
# How the values were obtained:
# [1] = Growth inhibition of mouse BA/F3 cells transfected with JAK3 TEL domain after 24 hrs by Alamar Blue assay; format: functional, cell-based; conditions: BaF3, 24 h, read-out: GI50
# [2] = Total plasma concentration in nude mouse allografted with mouse Ba/F3 cells expressing JAK2 TEL domain administered as po qd measured at 2 hrs; format: ADME, organism-based, BaF3
# Method in brief: (§1)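 Female nude mice implanted intravenously with Ba/F3 TEL-JAK2 cells on day 0 and dosed orally on day 10. Total plasma drug concentration was measured at the stated times post-dose, averaged over n = 3 per dose and time point.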
# [3] = target: T1, Tyrosine-protein kinase JAK3 (Homo sapiens, UniProt P52333); test: Inhibition of JAK3 (unknown origin) using biotinylated poly-EY peptide as substrate after 60 mins by HTRF assay
# T1 sequence (P52333 whole entry): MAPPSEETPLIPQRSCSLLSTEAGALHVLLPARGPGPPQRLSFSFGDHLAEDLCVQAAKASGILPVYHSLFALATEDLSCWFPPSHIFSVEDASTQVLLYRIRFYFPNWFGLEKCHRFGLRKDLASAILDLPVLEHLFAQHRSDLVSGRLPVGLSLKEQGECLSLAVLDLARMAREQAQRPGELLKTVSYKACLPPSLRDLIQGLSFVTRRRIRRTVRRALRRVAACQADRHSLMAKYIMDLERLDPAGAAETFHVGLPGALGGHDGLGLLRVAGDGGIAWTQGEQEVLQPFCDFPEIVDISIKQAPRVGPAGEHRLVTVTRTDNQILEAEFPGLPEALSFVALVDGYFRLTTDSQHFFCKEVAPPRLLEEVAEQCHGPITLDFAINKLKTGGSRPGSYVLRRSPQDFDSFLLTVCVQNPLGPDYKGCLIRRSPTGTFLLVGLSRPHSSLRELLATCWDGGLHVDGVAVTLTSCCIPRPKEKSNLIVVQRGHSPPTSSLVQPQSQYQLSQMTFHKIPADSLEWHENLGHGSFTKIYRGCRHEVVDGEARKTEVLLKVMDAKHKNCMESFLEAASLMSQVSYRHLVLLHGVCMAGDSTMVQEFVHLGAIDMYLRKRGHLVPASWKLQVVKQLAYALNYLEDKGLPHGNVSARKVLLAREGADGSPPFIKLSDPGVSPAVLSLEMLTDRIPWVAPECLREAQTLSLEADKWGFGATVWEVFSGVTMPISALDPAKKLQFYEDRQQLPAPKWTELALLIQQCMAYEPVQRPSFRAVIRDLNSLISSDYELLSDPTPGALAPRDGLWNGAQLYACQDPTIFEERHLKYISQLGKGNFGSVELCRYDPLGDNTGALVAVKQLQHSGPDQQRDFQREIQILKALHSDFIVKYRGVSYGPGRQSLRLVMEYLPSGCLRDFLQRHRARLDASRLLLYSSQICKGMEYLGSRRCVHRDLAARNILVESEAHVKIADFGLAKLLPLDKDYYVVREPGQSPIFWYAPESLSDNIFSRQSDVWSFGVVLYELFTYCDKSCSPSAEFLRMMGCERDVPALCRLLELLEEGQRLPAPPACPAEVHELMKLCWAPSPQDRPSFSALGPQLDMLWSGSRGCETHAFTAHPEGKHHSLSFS
# [4] = organism: Homo sapiens; test: Free drug level in human; format: ADME, organism-based; conditions: in vivo
# [5] = target: Tyrosine-protein kinase JAK2 (Homo sapiens, UniProt O60674); test: Inhibition of JAK2 (unknown origin) using biotinylated TYK2 peptide as substrate after 60 mins
# Sequence of Tyrosine-protein kinase JAK2 (O60674 whole entry): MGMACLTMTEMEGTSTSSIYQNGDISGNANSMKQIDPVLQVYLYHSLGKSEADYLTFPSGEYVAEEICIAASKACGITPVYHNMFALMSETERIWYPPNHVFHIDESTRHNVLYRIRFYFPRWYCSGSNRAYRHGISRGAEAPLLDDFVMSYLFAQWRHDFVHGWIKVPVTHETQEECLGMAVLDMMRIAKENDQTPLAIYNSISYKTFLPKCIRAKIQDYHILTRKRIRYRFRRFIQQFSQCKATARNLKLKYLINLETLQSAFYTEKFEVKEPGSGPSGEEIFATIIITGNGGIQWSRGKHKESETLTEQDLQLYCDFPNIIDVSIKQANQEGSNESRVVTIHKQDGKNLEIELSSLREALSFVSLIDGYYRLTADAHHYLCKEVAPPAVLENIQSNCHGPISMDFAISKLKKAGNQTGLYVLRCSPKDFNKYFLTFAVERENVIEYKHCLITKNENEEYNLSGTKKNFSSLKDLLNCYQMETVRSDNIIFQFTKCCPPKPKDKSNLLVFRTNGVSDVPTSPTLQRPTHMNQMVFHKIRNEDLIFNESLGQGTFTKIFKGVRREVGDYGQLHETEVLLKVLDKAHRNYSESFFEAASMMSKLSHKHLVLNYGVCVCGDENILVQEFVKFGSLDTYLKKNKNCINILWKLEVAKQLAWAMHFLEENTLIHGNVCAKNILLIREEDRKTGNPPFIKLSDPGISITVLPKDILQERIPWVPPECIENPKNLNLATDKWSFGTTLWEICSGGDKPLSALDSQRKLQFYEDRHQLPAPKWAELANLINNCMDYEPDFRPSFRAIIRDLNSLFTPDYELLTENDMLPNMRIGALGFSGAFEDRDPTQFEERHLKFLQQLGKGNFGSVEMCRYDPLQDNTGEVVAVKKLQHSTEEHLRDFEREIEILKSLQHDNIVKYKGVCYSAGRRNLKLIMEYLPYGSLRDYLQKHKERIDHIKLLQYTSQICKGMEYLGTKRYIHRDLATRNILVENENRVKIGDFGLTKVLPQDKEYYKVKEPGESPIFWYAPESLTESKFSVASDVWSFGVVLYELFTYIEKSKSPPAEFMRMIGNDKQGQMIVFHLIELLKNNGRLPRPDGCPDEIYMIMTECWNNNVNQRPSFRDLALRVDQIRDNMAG
# [6] = organism: Mus musculus; conditions: BaF3, 10 mg/kg
# [7] = test system: Mus musculus; test: In vivo inhibition of JAK2 TEL domain (unknown origin) transfected in mouse Ba/F3 cells allografted in nude mouse assessed as inhibition of STAT5 phosphorylation at 10 mg/kg, po qd at 2 hrs relative to vehicle-treated control; format: functional; conditions: BaF3, 2 h
# Method in brief: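 Female nude mice implanted intravenously with Ba/F3 TEL-JAK2 cells on day 0 and given a single oral dose on day 10. pStat5 was measured at the stated times post-dose. % inhibition was scaled between vehicle and a control inhibitor as maximum and minimum, with n = 3 per dose and time point, reported as mean ±SD.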
# [8] = Intrinsic clearance in rat liver microsomes; format: ADME, Microsome; conditions: read-out: CLH
# [9] = Total plasma concentration in nude mouse allografted with mouse Ba/F3 cells expressing JAK2 TEL domain administered as po qd measured at 6 hrs; format: ADME, organism-based, BaF3; method in brief: as §1
# [10] = Growth inhibition of mouse BA/F3 cells transfected with JAK2 TEL domain after 24 hrs by Alamar Blue assay; format: functional; conditions: BaF3, 24 h
smiles,measurement,setting,value
Cc1cnc(Nc2nc(N[C@@H](C)c3ncc(F)cn3)c(F)c(N3CCOCC3)n2)s1,GI50,[1],2.7 µM
same,concentration at 2 h,[2],463 ng/mL
same,IC50,[3],16.4 µM
same,Drug uptake(free),[4],3%
same,IC50,[5],0.02 µM
same,inhibition,[6],inactive
same,inhibition in vivo at 10 mg/kg,[7],50%
same,microsomal CLint,[8],82 µL/min/mg
same,concentration at 6 h,[9],185 ng/mL
same,GI50,[10],0.03 µM
